In ChEMBL document CHEMBL6134795, “Mannich reaction mediated derivatization of chromones and their biological evaluations as putative multipotent ligands for the treatment of Alzheimer's disease” (RSC Med Chem, 2024):

Assays:
[1] = biological target: T1, Amine oxidase [flavin-containing] B (Homo sapiens, UniProt P27338); experiment: Inhibition of recombinant MAO-B (unknown origin) at 20 uM preincubated for 30 mins followed substrate addition by Amplex Red reagent based fluorescence analysis relative to control
T1 sequence (P27338 whole entry): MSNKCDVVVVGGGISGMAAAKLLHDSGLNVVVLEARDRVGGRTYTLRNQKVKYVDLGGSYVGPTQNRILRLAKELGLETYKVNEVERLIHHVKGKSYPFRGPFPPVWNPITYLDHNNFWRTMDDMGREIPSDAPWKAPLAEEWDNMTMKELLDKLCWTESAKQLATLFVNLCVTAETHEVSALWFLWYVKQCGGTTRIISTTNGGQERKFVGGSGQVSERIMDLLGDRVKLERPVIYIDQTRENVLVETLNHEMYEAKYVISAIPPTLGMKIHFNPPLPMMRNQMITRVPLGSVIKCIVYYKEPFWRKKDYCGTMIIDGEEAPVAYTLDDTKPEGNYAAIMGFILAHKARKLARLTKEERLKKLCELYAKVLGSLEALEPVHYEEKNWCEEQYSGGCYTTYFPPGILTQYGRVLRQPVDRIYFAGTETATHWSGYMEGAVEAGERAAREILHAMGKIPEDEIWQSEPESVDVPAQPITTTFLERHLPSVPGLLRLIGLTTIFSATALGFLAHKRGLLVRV
Outline: (§1)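 Recombinant MAO enzyme preincubated with compound 30 min at 37 °C; substrate, HRP and Amplex Red working solution then added; H2O2 formation read at 37 °C by fluorescence, ex 545/em 590 nm. Screening at 20 μM as % inhibition versus control; IC50 only for compounds above 50% inhibition at 20 μM; triplicate (n = 3).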

[2] = biological target: Amyloid-beta precursor protein (Homo sapiens) (UniProt P05067); experiment: Inhibition of self-induced amyloid beta (1 to 42 residues) (unknown origin) aggregation at 20 uM incubated at 48 hrs by fluorimetry-based thioflavin T assay
Outline: (§2)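 Aβ1-42 pretreated with HFIP (1 mg mL−1) and dried, then incubated with compound (20 μM) at 37 °C for 24 h; an aliquot transferred and incubated further to 48 h. Glycine–NaOH buffer pH 8.0 with 5 μM ThT added; fluorescence read at 440–485 nm. % inhibition calculated against the Aβ-only control taken as 0%.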

[3] = biological target: Amyloid-beta precursor protein (Homo sapiens) (UniProt P05067); experiment: Inhibition of self-induced amyloid beta (1 to 42 residues) (unknown origin) aggregation at 20 uM incubated at 24 hrs by fluorimetry-based thioflavin T assay; outline: as §2
Cholinesterase [4] = biological target: T2, Cholinesterase (Homo sapiens, UniProt P06276); experiment: Inhibition of recombinant BuChE (unknown origin) using BTCI as substrate at 20 uM preincubated for 30 mins followed by substrate addition by TECAN multiplate reader analysis relative to control
Outline: (§3)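 Ellman method as for AChE, using butyrylcholinesterase with BTCI as substrate. Enzyme and compound preincubated 30 min at 37 °C in a CO2 incubator, then DTNB and BTCI added; absorbance read at 417 nm. Screening at 20 μM as % inhibition; IC50 for compounds exceeding 50% inhibition at 20 μM. Triplicate.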

Acetylcholinesterase [5] = biological target: T3, Acetylcholinesterase (Homo sapiens, UniProt P22303); experiment: Reversible inhibition of AChE (unknown origin) assessed as residual activity at 1 times IC50 incubated for 30 mins by dilution method relative to control
Outline: (§4)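 Samples then diluted 100-fold with substrate, giving final inhibitor levels of 0.1× and 1× IC50. Recovered activity measured relative to control; triplicate.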

SH-SY5Y [6] = experiment: Neuroprotective activity against 6-OHDA-induced cytotoxicity in human SH-SY5Y cells assessed as cell viability at 25 uM incubated for 24 hrs followed by exposure to 6-OHDA by MTT assay relative to control; assay type: functional; conditions: read-out: Activity
Outline: (§5)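 SH-SY5Y cells treated with compound (1, 5, 25 μM) and challenged with 6-OHDA; cultured 24 h at 37 °C under humidified 5% CO2. Viability measured by MTT as formazan absorbance at 594 nm and expressed relative to control.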

[7] = biological target: T1, Amine oxidase [flavin-containing] B; experiment: Reversible inhibition of MAO-B (unknown origin) assessed as residual activity at 10 times IC50 incubated for 30 mins by dilution method relative to control; conditions: 0.5 h
[8] = biological target: T1, Amine oxidase [flavin-containing] B; experiment: Reversible inhibition of MAO-B (unknown origin) assessed as residual activity at 1 times IC50 incubated for 30 mins by dilution method relative to control; conditions: 0.5 h
SH-SY5Y [9] = experiment: Inhibition of ROS production in human SH-SY5Y cells assessed as intracellular ROS level at 5 uM incubated for 24 hrs by DCF-DA staining based fluorescence analysis relative to control; assay type: functional
Outline: (§6)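 Cultured SH-SY5Y cells exposed to compound (1, 5, 25 μM) for 24 h; intracellular ROS detected with DCF-DA, which is converted to fluorescent 2,7-DCF, read at ex 478/em 518 nm. Inhibition is expressed relative to control. Mean ± SD of triplicate or more independent experiments.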

[10] = biological target: T1, Amine oxidase [flavin-containing] B; experiment: Reversible inhibition of MAO-B (unknown origin) assessed as residual activity at 0.1 times IC50 incubated for 30 mins by dilution method relative to control; conditions: 0.5 h
SH-SY5Y [11] = experiment: Cytotoxicity against human SH-SY5Y cells assessed as cell viability at 5 uM by MTT assay relative to control; assay type: functional; conditions: read-out: Activity
Outline: (§7)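 SH-SY5Y cells (DMEM/F-12 with 10% FBS, 1% horse serum, 1% penicillin) preincubated 24 h with compound at 1, 5 or 25 μM; MTT converted to formazan, solubilised in DMSO, absorbance read at 595 nm; viability expressed as percentage of untreated control.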

Acetylcholinesterase [12] = biological target: T3, Acetylcholinesterase; experiment: Reversible inhibition of AChE (unknown origin) assessed as residual activity at 100 times IC50 incubated for 30 mins by dilution method relative to control; outline: as §4
Cholinesterase [13] = biological target: T2, Cholinesterase; experiment: Inhibition of recombinant BuChE (unknown origin) using BTCI as substrate preincubated for 30 mins followed by substrate addition by TECAN multiplate reader analysis; outline: as §3
SH-SY5Y [14] = experiment: Inhibition of ROS production in human SH-SY5Y cells assessed as intracellular ROS level at 1 uM incubated for 24 hrs by DCF-DA staining based fluorescence analysis relative to control; assay type: functional; outline: as §6
[15] = biological target: T1, Amine oxidase [flavin-containing] B; experiment: Reversible inhibition of MAO-B (unknown origin) assessed as residual activity at 100 times IC50 incubated for 30 mins by dilution method relative to control; conditions: 0.5 h
SH-SY5Y [16] = experiment: Neuroprotective activity against 6-OHDA-induced cytotoxicity in human SH-SY5Y cells assessed as cell viability at 5 uM incubated for 24 hrs followed by exposure to 6-OHDA by MTT assay relative to control; assay type: functional; conditions: read-out: Activity; outline: as §5
SH-SY5Y [17] = experiment: Cytotoxicity against human SH-SY5Y cells assessed as cell viability at 1 uM by MTT assay relative to control; assay type: functional; conditions: read-out: Activity; outline: as §7
SH-SY5Y [18] = experiment: Cytotoxicity against human SH-SY5Y cells assessed as reduction in cell viability at 1 to 25 uM by MTT assay; assay type: functional, cell-based; conditions: dose 1-25 µM; outline: as §7
Acetylcholinesterase [19] = biological target: T3, Acetylcholinesterase; experiment: Reversible inhibition of AChE (unknown origin) assessed as residual activity at 10 times IC50 incubated for 30 mins by dilution method relative to control; outline: as §4
SH-SY5Y [20] = experiment: Inhibition of ROS production in human SH-SY5Y cells assessed as intracellular ROS level at 25 uM incubated for 24 hrs by DCF-DA staining based fluorescence analysis relative to control; assay type: functional; outline: as §6
SH-SY5Y [21] = experiment: Cytotoxicity against human SH-SY5Y cells assessed as cell viability at 25 uM by MTT assay relative to control; assay type: functional; conditions: read-out: Activity; outline: as §7
[22] = biological target: T1, Amine oxidase [flavin-containing] B; experiment: Inhibition of recombinant MAO-B (unknown origin) preincubated for 30 mins followed substrate addition by Amplex Red reagent based fluorescence analysis
Acetylcholinesterase [23] = biological target: T3, Acetylcholinesterase; experiment: Reversible inhibition of AChE (unknown origin) assessed as residual activity at 0.1 times IC50 incubated for 30 mins by dilution method relative to control; outline: as §4
SH-SY5Y [24] = experiment: Neuroprotective activity against 6-OHDA-induced cytotoxicity in human SH-SY5Y cells assessed as cell viability at 1 uM incubated for 24 hrs followed by exposure to 6-OHDA by MTT assay relative to control; assay type: functional; conditions: read-out: Activity; outline: as §5
[25] = biological target: T4, Amine oxidase [flavin-containing] A (Homo sapiens, UniProt P21397); experiment: Inhibition of recombinant MAO-A (unknown origin) at 20 uM preincubated for 30 mins followed substrate addition by Amplex Red reagent based fluorescence analysis relative to control; outline: as §1
T4 sequence (P21397 whole entry): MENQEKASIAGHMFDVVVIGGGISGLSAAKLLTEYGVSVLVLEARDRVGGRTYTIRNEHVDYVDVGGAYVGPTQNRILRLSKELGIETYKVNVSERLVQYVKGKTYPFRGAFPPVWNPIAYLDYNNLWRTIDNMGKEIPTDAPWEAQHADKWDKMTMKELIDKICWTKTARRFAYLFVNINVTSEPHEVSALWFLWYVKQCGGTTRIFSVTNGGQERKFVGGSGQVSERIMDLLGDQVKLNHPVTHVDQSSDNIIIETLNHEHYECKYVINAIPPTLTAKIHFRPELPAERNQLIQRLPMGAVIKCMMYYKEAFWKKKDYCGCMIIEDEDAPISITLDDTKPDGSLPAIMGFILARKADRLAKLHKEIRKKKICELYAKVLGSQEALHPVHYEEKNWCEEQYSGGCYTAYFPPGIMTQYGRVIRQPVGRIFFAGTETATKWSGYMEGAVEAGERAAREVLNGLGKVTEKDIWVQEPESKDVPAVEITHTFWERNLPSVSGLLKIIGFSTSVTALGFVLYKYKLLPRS

Acetylcholinesterase [26] = biological target: T3, Acetylcholinesterase; experiment: Inhibition of AChE (unknown origin)
Outline: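 Recombinant AChE (0.5 U ml-1) preincubated with compound for 30 min at 37 °C in a CO2 incubator. DTNB and acetylthiocholine substrate (AChSI) then added, and absorbance read at 417 nm. Screening at 20 μM as % inhibition; IC50 determined for compounds giving over 50% inhibition at 20 μM. Run in triplicate.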

[27] = biological target: T1, Amine oxidase [flavin-containing] B; experiment: Inhibition of MAO-B (unknown origin)
Cholinesterase [28] = biological target: T2, Cholinesterase; experiment: Inhibition of BuChE (unknown origin); outline: as §3

Chain of Amyloid-beta precursor protein (Homo sapiens) (P05067 whole entry, the tested form may be a part): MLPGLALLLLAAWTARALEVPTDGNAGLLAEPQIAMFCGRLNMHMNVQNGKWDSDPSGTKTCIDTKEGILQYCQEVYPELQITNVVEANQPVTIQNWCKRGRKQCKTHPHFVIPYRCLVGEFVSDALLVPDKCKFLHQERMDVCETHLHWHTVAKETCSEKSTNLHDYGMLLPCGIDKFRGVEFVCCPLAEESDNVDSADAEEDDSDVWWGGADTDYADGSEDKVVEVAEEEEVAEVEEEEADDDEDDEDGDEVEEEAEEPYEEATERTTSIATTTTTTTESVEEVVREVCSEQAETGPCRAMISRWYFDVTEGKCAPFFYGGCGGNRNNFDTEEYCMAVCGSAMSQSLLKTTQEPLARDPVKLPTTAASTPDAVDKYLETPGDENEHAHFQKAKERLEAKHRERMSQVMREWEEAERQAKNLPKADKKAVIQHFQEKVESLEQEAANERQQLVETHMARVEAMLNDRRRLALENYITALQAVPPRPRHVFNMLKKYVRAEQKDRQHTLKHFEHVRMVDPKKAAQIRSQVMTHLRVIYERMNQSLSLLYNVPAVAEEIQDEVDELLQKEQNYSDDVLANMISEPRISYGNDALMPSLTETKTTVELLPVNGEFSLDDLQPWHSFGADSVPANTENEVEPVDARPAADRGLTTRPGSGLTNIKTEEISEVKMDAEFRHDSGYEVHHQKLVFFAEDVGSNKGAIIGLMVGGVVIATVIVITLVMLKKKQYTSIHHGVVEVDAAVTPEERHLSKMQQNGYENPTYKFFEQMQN
T2 sequence (P06276 whole entry): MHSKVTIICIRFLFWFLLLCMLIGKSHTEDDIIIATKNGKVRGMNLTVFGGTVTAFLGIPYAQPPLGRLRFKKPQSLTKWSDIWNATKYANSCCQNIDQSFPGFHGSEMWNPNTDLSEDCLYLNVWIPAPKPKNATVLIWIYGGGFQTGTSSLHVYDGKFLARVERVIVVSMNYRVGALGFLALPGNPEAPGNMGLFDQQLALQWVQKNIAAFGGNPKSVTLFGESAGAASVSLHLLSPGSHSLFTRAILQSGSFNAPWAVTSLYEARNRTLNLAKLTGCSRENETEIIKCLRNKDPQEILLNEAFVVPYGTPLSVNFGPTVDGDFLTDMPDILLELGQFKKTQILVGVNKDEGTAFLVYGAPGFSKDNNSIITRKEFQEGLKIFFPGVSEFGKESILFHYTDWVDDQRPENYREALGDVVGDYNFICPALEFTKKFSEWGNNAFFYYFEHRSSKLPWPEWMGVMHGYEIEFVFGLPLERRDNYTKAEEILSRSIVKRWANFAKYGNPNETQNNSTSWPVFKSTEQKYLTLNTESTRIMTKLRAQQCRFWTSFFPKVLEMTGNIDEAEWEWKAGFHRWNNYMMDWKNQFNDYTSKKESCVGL
T3 sequence (P22303 whole entry): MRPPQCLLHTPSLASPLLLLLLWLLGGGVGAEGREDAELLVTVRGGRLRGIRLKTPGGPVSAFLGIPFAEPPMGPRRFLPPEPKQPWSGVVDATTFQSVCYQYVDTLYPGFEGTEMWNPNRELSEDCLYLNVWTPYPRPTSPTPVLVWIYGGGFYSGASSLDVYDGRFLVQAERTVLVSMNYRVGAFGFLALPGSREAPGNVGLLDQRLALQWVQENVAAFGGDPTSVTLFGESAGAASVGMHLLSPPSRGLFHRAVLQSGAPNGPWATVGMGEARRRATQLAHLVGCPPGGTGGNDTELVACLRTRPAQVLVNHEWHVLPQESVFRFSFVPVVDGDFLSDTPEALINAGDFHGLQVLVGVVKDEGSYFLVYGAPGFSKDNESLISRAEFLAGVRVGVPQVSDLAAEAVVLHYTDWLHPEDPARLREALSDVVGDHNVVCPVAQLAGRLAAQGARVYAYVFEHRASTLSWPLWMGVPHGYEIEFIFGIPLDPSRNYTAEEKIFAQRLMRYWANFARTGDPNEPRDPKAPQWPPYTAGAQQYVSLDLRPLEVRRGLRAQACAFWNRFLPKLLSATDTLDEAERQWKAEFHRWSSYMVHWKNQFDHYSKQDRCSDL

SMILES: C#CCCOc1c(CN2CCOCC2)cc(-c2cc(=O)c3ccccc3o2)cc1OCC
- inhibition at 20 µM [1]: 6.89%
- inhibition [2]: 23.7%
- inhibition [3]: 24.6%
- inhibition (Cholinesterase [4]): 4.42%

SMILES: C#CCOc1ccc(-c2cc(=O)c3ccccc3o2)cc1CN1CCOCC1
- inhibition at 20 µM [1]: 28.1%
- inhibition [2]: 11.6%
- inhibition [3]: 9%
- inhibition (Cholinesterase [4]): 4.21%

SMILES: C#CCOc1c(CN2CCCCC2)cc(-c2cc(=O)c3ccccc3o2)cc1OC
- Activity (Acetylcholinesterase [5]): 47.2%
- viability at 25 µM (SH-SY5Y [6]): 46.9%
- Activity [7]: 32.6%
- Activity [8]: 58.9%
- inhibition at 5 µM (SH-SY5Y [9]): 51%
- inhibition at 20 µM [1]: 50.8%
- Activity [10]: 76.3%
- inhibition [2]: 28.5%
- viability at 5 µM (SH-SY5Y [11]): 94.4%
- Activity (Acetylcholinesterase [12]): 25.3%
- IC50 (Cholinesterase [13]): 1.95 µM
- inhibition at 1 µM (SH-SY5Y [14]): 82.8%
- Activity [15]: 14%
- viability at 5 µM (SH-SY5Y [16]): 49.4%
- viability at 1 µM (SH-SY5Y [17]): 97.1%
- Activity (SH-SY5Y [18]): Not toxic
- Activity (Acetylcholinesterase [19]): 33.1%
- inhibition at 25 µM (SH-SY5Y [20]): 47%
- viability at 25 µM (SH-SY5Y [21]): 91.9%
- IC50 [22]: 19.6 µM
- inhibition [3]: 22.4%
- inhibition (Cholinesterase [4]): 89.9%
- Activity (Acetylcholinesterase [23]): 71.3%
- viability at 1 µM (SH-SY5Y [24]): 51.9%

SMILES: C#CCCOc1c(CN2CCN(c3ccccc3)CC2)cc(-c2cc(=O)c3ccccc3o2)cc1OC
- inhibition at 20 µM [1]: 35.4%
- inhibition at 20 µM [25]: 9.14%
- inhibition (Cholinesterase [4]): 1.63%

SMILES: C#CCCCOc1c(CN2CCOCC2)cc(-c2cc(=O)c3ccccc3o2)cc1OCC
- inhibition at 20 µM [1]: 18.2%
- inhibition (Cholinesterase [4]): 6.37%

SMILES: C#CCOc1c(CN2CCOCC2)cc(-c2cc(=O)c3ccccc3o2)cc1CN1CCOCC1
- inhibition at 20 µM [1]: 36.5%
- inhibition [2]: 23.3%
- inhibition [3]: 14.4%
- inhibition (Cholinesterase [4]): 9.03%

SMILES: C#CCCCOc1c(CN2CCCCC2)cc(-c2cc(=O)c3ccccc3o2)cc1OCC
- inhibition at 20 µM [1]: 15.6%
- inhibition (Cholinesterase [4]): 3.36%

SMILES: C#CCCOc1c(CN2CCOCC2)cc(-c2cc(=O)c3ccccc3o2)cc1OC
- inhibition at 20 µM [1]: 26.6%
- inhibition at 20 µM [25]: 7.98%
- inhibition (Cholinesterase [4]): 3.11%

SMILES: C#CCOc1c(CN2CCOCC2)cc(-c2cc(=O)c3ccccc3o2)cc1OC
- inhibition at 20 µM [1]: 15.1%
- inhibition [2]: 40.4%
- inhibition [3]: 36.1%
- inhibition (Cholinesterase [4]): 1.17%

SMILES: O=C(NCCC1CCN(Cc2ccccc2)CC1)c1coc2cc(OCc3ccccc3)ccc2c1=O
- IC50 (Acetylcholinesterase [26]): 0.37 µM
- IC50 [27]: 0.272 µM
- IC50 (Cholinesterase [28]): 5.24 µM
